Bioassay records from PubChem.
Ecoli rRNA inh = reduced GFP signal of wild-type E. coli, primary screen, bacterial rRNA inhibitor project, GFP/RFP fluorescence, OD600, single point; AID 720706, 2013; 1.6% of 350,000 active; E. coli WT GFP vs humanized-ribosome RFP mutants, 24 h; stronger effect = lower value; DMSO median 0, no signal -100; GFP signal change (wild-type ribosome), % (test concentration not listed);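 active = significant combined selectivity score with lowered wild-type GFP, culture density cut under 30%, mutant RFP and density less affected; inactive = any of these conditions unmet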
Cneo AK release = Cryptococcus neoformans cell lysis inducers, primary screen, AK release luminescence, single concentration | C. neoformans lysis, adenylate kinase release luminescence, 4 h; normalised: neutral wells 0, clomiphene wells 100 | lysis activity, % at 15 µM | 0.2% of 360,000 active;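 active = mean lysis activity across replicates of at least 80%, whatever share of replicates individually reach that level; inactive = mean lysis activity below 80%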
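Material: C. neoformans cells; Schedule: 4 h static compound exposure, 37 °C, read 1 h post-reagent; Measured by: adenylate kinase release luminescence; Read-out: signal increase indicating cell lysis; Controls: Clomiphene as positive lysis control.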
ERAP1 HTS inh = human ERAP1 aminopeptidase inhibitors, primary screen, biochemical, single point, plate reader | Endoplasmic reticulum aminopeptidase 1 (Homo sapiens), Q9NZ08 | recombinant ERAP1, Leu-AMC fluorescence, 60 min | inhibition, % at 10.7 µM | 0.15% of 340,000 active | AID 652197, 2013;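 active = mean replicate inhibition of at least 30%, or all replicates individually reaching that 30% level; inactive = mean below 30% and not every replicate reaching it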
HIV Env fusion = inhibitors of HIV-1 Env-driven cell-cell fusion, primary screen, HeLa-JRFL effector, CEM21 target cells, luciferase; 1.1% of 360,000 active; inhibition, % at 12.3 µM; AID 651610, 2012;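 active = mean replicate inhibition score of at least 50 and every replicate individually at or above 50; inconclusive = only one of the two criteria met; inactive = mean below 50 and not all replicates reaching 50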
FGF22 binding = binders of human FGF22 protein, primary screen, FGF22 synaptogenesis inhibitor project, biophysical, thermal shift, single point. activity (Tm shift, normalised), % at 9.99 µM. 1.5% of 340,000 active. recombinant FGF22 thermal shift, SYPRO orange fluorescence; percent of sucrose octasulfate shift, DMSO zero. Fibroblast growth factor 22 (Homo sapiens), Q9HCT0;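 active = mean Tm shift, scaled 0 neutral to 100 positive control, at about 1.3% or above, every replicate too, limit read from the data; inconclusive = no clear call, values can overlap the other calls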
Target sequence (Q9HCT0 whole entry, looked up): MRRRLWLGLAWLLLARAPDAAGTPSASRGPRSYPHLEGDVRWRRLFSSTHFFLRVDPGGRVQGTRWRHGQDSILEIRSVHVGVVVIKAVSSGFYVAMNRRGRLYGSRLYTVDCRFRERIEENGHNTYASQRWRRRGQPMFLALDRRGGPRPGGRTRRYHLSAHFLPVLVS
PGC1a acetyl inh = inhibitors of PGC1a acetylation signal, primary screen, cell-based, U2OS, AlphaScreen, inhibitor mode; AlphaScreen anti-acetyl-lysine; with virally co-expressed GCN5 acetyltransferase; inhibition, % at 15.6 µM; 0.17% of 350,000 active;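 active = every replicate shows inhibition of at least 40%; inconclusive = mean inhibition at least 40% but some replicate below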
AID977621 = growth inhibition of wild-type GFP E. coli, dose response, H69 mutant RFP, cherry-pick; E. coli wild-type GFP strain growth, fluorescence, 24 h; shares compounds with Ecoli rRNA inh; 1,900 tested, under 10 active; activity change, negative = inhibition at 50 µM; AID 977621, 2014;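 active = Wild-type ribosome reporter drop at least double the humanized mutant ribosome reporter drop, growth loss under a set limit; inconclusive = no clear call, values can overlap the other calls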;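 note: wild-type GFP and H69 mutant RFP strains grown together 50/50 in each well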
AID977628 = E. coli growth inhibition, wild-type GFP versus h24 humanized RFP strain, dose response, h24 mutant RFP vs wild-type GFP, cherry-pick | E. coli WT GFP strain growth, fluorescence, 24 h | shares compounds with Ecoli rRNA inh | AID 977628, 2014 | activity change, negative = inhibition at 50 µM | 1,900 tested, under 10 active;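 active = compound lowering the normal-ribosome reporter at least twice as much as the humanized-ribosome reporter, growth loss under a set limit; inconclusive = no clear call, values can overlap the other calls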;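 note: wild-type GFP and h24 humanized RFP strains co-cultured 1 to 1 per well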
A number is an active result. Shown are actives, neighbours in structure and some others; about 3.5% of the full set was active somewhere.

`CO[C@@H](CN(C)S(=O)(=O)c1ccc(Cl)cc1)[C@H](C)CN([C@H](C)CO)S(=O)(=O)c1cccc(Cl)c1` gave Ecoli rRNA inh inactive, Cneo AK release inactive, ERAP1 HTS inh inactive, HIV Env fusion inconclusive, FGF22 binding inactive and PGC1a acetyl inh inactive.
`CC(C)C1C(c2ccccc2)NC(c2ccccc2)CC1(O)c1ccc(F)cc1` (stereo unspecified) gave Ecoli rRNA inh inactive, Cneo AK release inactive, ERAP1 HTS inh inactive, HIV Env fusion inactive, FGF22 binding inactive and PGC1a acetyl inh inactive.
Cc1nc2ccccc2n1CCCOc1ccccc1 was read as Cneo AK release inactive and PGC1a acetyl inh inactive.
CNC(=O)CCc1ccc(OC)cc1 was read as Ecoli rRNA inh inactive, Cneo AK release inactive, ERAP1 HTS inh inactive, HIV Env fusion inactive, FGF22 binding inactive and PGC1a acetyl inh inactive.
`COc1ccc(CC(=O)Nc2cc(S(=O)(=O)Nc3ccc(OC)cc3)ccc2OC)cc1` gave Ecoli rRNA inh -18, Cneo AK release inactive, ERAP1 HTS inh inactive, HIV Env fusion inactive, FGF22 binding inactive, PGC1a acetyl inh inactive, AID977621 inactive and AID977628 inactive.
CCn1c(-c2ccccc2)c(C(=O)CCl)c2ccccc21 was read as Ecoli rRNA inh inactive, ERAP1 HTS inh inactive, HIV Env fusion inactive, FGF22 binding inactive and PGC1a acetyl inh inactive.
Cc1ccc(S(=O)(=O)NCCSc2nnnn2-c2cc(C)ccc2C)cc1 was read as Cneo AK release inactive, HIV Env fusion inactive and PGC1a acetyl inh inactive.
`CCC(C)(C(=O)NC1CCCCC1)N(Cc1ccco1)C(=O)CC1NC(=O)NC1=O` (stereo unspecified) gave Cneo AK release inactive, HIV Env fusion inactive and PGC1a acetyl inh inactive.
`COc1ccc2c3c([nH]c2c1)[C@H](CO)N(Cc1ccccc1F)CC31CN(C)C1` gave Ecoli rRNA inh inactive, FGF22 binding inactive and PGC1a acetyl inh inactive.
Screening COc1ccc(S(=O)(=O)N2CCOc3ccccc32)cc1 returned Ecoli rRNA inh -22, Cneo AK release inactive, ERAP1 HTS inh inactive, HIV Env fusion inactive, FGF22 binding inactive, PGC1a acetyl inh inactive, AID977621 inactive and AID977628 inactive.
COc1cccc(S(=O)(=O)N(C)C[C@H]2Oc3ncc(C#CC(C)C)cc3C(=O)N([C@H](C)CO)C[C@H]2C)c1 was read as Ecoli rRNA inh inactive, Cneo AK release inactive, ERAP1 HTS inh inactive, HIV Env fusion inactive, FGF22 binding inactive and PGC1a acetyl inh inactive.
CCOC(=O)c1nn(-c2ccccc2)c(C#N)c1NC(=O)c1nn(CC)cc1Br was read as Cneo AK release inactive and PGC1a acetyl inh inactive.
Cc1ccc2nc(N(CCN(C)C)C(=O)C3CCN(S(=O)(=O)c4cccs4)CC3)sc2c1 was read as Ecoli rRNA inh -10.8, Cneo AK release inactive, ERAP1 HTS inh inactive, HIV Env fusion inactive, FGF22 binding inactive, PGC1a acetyl inh inactive and AID977621 inconclusive.
Screening O=C(CNc1ccc(Cl)cc1)NNC(=S)NCc1ccccc1 returned Ecoli rRNA inh inactive, ERAP1 HTS inh inactive, HIV Env fusion inactive, FGF22 binding inactive and PGC1a acetyl inh inactive.
Screening CS(=O)(=O)Nc1ccccc1C(=O)NCCSc1ccccc1 returned Ecoli rRNA inh -22, Cneo AK release inactive, ERAP1 HTS inh inactive, HIV Env fusion inactive, FGF22 binding inactive, PGC1a acetyl inh inactive, AID977621 inactive and AID977628 inactive.
Nc1ncncc1-c1ccc2ccccc2c1 was read as Ecoli rRNA inh -31.5, Cneo AK release inactive, ERAP1 HTS inh inactive, HIV Env fusion inactive, FGF22 binding inactive, AID977621 inactive and AID977628 inconclusive.
O=C(CCC(=O)c1cccs1)OCC(=O)c1ccc(Cl)s1 was read as Ecoli rRNA inh -17.8, Cneo AK release inactive, ERAP1 HTS inh inactive and AID977621 inactive.
`CCOC(=O)c1c(C)n(C)c2cc(Br)c(O)c(O)c12` gave Ecoli rRNA inh inactive, Cneo AK release inactive, ERAP1 HTS inh inactive, HIV Env fusion inactive, FGF22 binding inactive and PGC1a acetyl inh inconclusive.
`CC(=O)NS(=O)(=O)c1ccc(NC(=O)COc2ccc(C(=O)c3ccccc3)cc2)cc1` gave Ecoli rRNA inh -27, Cneo AK release inactive, ERAP1 HTS inh inactive, FGF22 binding inactive and AID977621 inconclusive.
For CCNc1nc(N)c(C(=O)C23CC4CC(CC(C4)C2)C3)s1 the results were Ecoli rRNA inh -23.2, Cneo AK release inactive, ERAP1 HTS inh inactive, HIV Env fusion inactive, FGF22 binding inactive, PGC1a acetyl inh inactive, AID977621 inactive and AID977628 inactive.
For COc1cc(CC(=O)Nc2nc(C)cs2)cc(OC)c1OC the results were Ecoli rRNA inh -19, Cneo AK release inactive, ERAP1 HTS inh inactive, HIV Env fusion inactive, FGF22 binding inactive, AID977621 inactive and AID977628 inactive.
S=C(Nc1cccc(Cl)c1)Nc1ccccc1Oc1ccccc1 was read as Cneo AK release inactive and PGC1a acetyl inh inactive.
